One may read the IC50 as the midpoint of a concentration-inhibition curve. For orientation: CC50 means the concentration at which the toxic effect on the cells reaches its halfway point.

The values below come from ChEMBL document CHEMBL3865845 (J Med Chem, 2016).

The source made the active and inactive calls. The rule behind the calls is not given here.

The nature of data set [1]: Inhibition of HIV1 integrase activity assessed as suppression of viral replication in human MT2 cells. The class given is cell-based. The note with it: Human immunodeficiency virus 1, MT2.
The nature of data set [2]: Cytotoxicity against human MT4 cells assessed as reduction in cell viability after 2 days by CytoTox-Glo assay. In kind it is toxicity, cell-based. The note with it: mt4, 48 h.
Data set [3] relates to Human immunodeficiency virus 1. Description: Antiviral activity against bevirimat-resistant HIV1 NL4-3 harboring GagV370A mutant infected in human MT4 cells by p24 ELISA. The following applies: Human immunodeficiency virus 1, NL4-3, MT4. In kind it is functional, cell-based. The gist of the method:
(§1)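 Replication-inhibition IC50 values in MT-4 cells, each from three separate experiments.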
On the technique in general: ELISA stands for enzyme-linked immunosorbent assay.

For data set [4], the system named is Human immunodeficiency virus 1. Description: Resistance index, ratio of IC50 for bevirimat-resistant HIV1 NL4-3 harboring GagV370A mutant infected in human MT4 cells to IC50 for wild type HIV1 NL4-3 infected in human MT4 cells. The class given is functional.
Data set [5] relates to Human immunodeficiency virus 1. Description: Antiviral activity against wild type HIV1 NL4-3 infected in human MT4 cells by p24 ELISA. The class given is functional, cell-based. The note with it: Human immunodeficiency virus 1, NL4-3, MT4. The gist of the method:
as §1

The test system of data set [6] is Human immunodeficiency virus 1. Description: Potency index, ratio of IC50 for Bevirimat to IC50 for test compound for antiviral activity against bevirimat-resistant HIV1 NL4-3 harboring GagV370A mutant infected in human MT4 cells by p24 ELISA. The class given is functional.
Data set [7] relates to COS. Description: Inhibition of wild type HIV1 NL4-3 Env-mediated cell-cell fusion between viral envelope expressing virus-infected African green monkey COS cells to human TZM-bl cells incubated overnight by luciferase reporter gene assay. The class given is cell-based. The following applies: Human immunodeficiency virus 1.
Data set [8] relates to Human immunodeficiency virus 1. Description: Antiinfective activity against wild type HIV1 NL4-3 assessed as inhibition of viral infection by measuring viral infection level in human TZM-bl cells at 2 uM after 48 hrs by luciferase reporter gene assay (reference value: 100%). In kind it is functional. Set-up: scale not given: the % may be the effect or the level left. In short, it runs like this:
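NL4-3 infection of TZM-bl cells with each compound at 2 µM, read by luminescence. Infection without compound served as control. % control infection = 100 × RLU(compound)/RLU(control).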
A general note: A reporter such as luciferase makes a cellular process visible.

The nature of data set [9]: Half life in human liver microsomes at 1 uM in presence of NADPH by LC/MS/MS analysis. The class given is ADME. For orientation: Liver microsomes are a subcellular fraction often used to study metabolism.
Data set [10] is described as follows: Elimination half life in healthy humans. The class given is ADME. The note with it: human, in vivo; read-out: beta t1/2.
In data set [11] the test system is Human immunodeficiency virus 1. Description: Potency index, ratio of IC50 for Bevirimat to IC50 for test compound for antiviral activity against wild type HIV1 NL4-3 infected in human MT4 cells by p24 ELISA. The class given is functional.
A short description of data set [12]: Inhibition of HIV1 integrase activity assessed as suppression of viral replication in human H9 cells. In kind it is cell-based. The note with it: Human immunodeficiency virus 1, H9.
The nature of data set [13]: Selectivity index, ratio of CC50 for human MT4 cells to IC50 for wild type HIV1 NL4-3 infected in human MT4 cells. In kind it is functional. The gist of the method: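 Index is CC50 (cytotoxicity in MT-4 cells) divided by IC50 (inhibition of HIV-1/NL4-3 replication in MT-4 lymphocytes). Values are from three separate experiments. A ratio below 5 was scored as no selective anti-HIV activity.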

With `O=C(/C=C/c1ccc(O)c(O)c1)O[C@H](C(=O)O)[C@H](OC(=O)/C=C/c1ccc(O)c(O)c1)C(=O)O` [CHICORIC ACID], in data set [1], the IC50 was 4.2 µM.

For `C=C(C)[C@@H]1CC[C@]2(C(=O)N3CCN(C(=O)/C=C/c4ccc(O)c(O)c4)CC3)CC[C@]3(C)[C@H](CC[C@@H]4[C@@]5(C)CC[C@H](OC(=O)CC(C)(C)C(=O)O)C(C)(C)[C@@H]5CC[C@]43C)[C@@H]12`, in data set [2], the CC50 is over 4.5 µM. For the same molecule, the results for the IC50 in data set [3] and in data set [5] were 2.21 µM and 0.028 µM, respectively. In addition, the “Ratio IC50” value in data set [4] is reported as 78.93.

As for `C=C(C)[C@@H]1CC[C@]2(C(=O)N3CCNCC3)CC[C@]3(C)[C@H](CC[C@@H]4[C@@]5(C)CC[C@H](OC(=O)CC(C)(C)C(=O)O)C(C)(C)[C@@H]5CC[C@]43C)[C@@H]12`, the CC50 in [2] is over 1.5 µM. The same molecule had a half-maximal inhibitory concentration (IC50) in [5] of 0.49 µM.

With `C=C(C)[C@@H]1CC[C@]2(C(=O)N3CCN(C(=O)/C=C/c4ccc5c(c4)OCO5)CC3)CC[C@]3(C)[C@H](CC[C@@H]4[C@@]5(C)CC[C@H](O)C(C)(C)[C@@H]5CC[C@]43C)[C@@H]12`, the IC50 in [5] was over 1 µM.

For `C=C(C)[C@@H]1CC[C@]2(C(=O)N3CCN(C(=O)/C=C/c4ccc(OC)c(OC)c4)CC3)CC[C@]3(C)[C@H](CC[C@@H]4[C@@]5(C)CC[C@H](OC(=O)CC(C)(C)C(=O)O)C(C)(C)[C@@H]5CC[C@]43C)[C@@H]12`, the CC50 in [2] is over 4.5 µM. The IC50 in [3] came out at 2.97 µM; in [5], 0.029 µM. In addition, the results for the “Ratio IC50” value in [6] and in data set [4] were 1.39 - 51.4 and 102.41, respectively.

As for `O=C(/C=C/c1ccc(O)c(O)c1)O[C@@H]1C[C@](O)(C(=O)O)C[C@@H](OC(=O)/C=C/c2ccc(O)c(O)c2)[C@H]1O`, in data set [1], the IC50 is 1.9 µM.

For `C=C(C)[C@@H]1CC[C@]2(C(=O)N3CCN(C(=O)/C=C/c4ccc(OCOC)c(OCOC)c4)CC3)CC[C@]3(C)[C@H](CC[C@@H]4[C@@]5(C)CC[C@H](OC(=O)CC(C)(C)C(=O)O)C(C)(C)[C@@H]5CC[C@]43C)[C@@H]12`, the CC50 in data set [2] was over 4.5 µM. The molecule further yielded an IC50 in data set [5] of 0.05 µM.

In the case of `C=C(C)[C@@H]1CC[C@]2(C(=O)NCCCCCCCNC(C)=O)CC[C@]3(C)[C@H](CC[C@@H]4[C@@]5(C)CC[C@H](O)C(C)(C)[C@@H]5CC[C@]43C)[C@@H]12`, in data set [7], the inhibition entry is “Active”.

Take `C=C(C)[C@@H]1CC[C@]2(C(=O)O)CC[C@]3(C)[C@H](CC[C@@H]4[C@@]5(C)CC[C@H](OC(=O)CC(C)(C)C(=O)O)C(C)(C)[C@@H]5CC[C@]43C)[C@@H]12` [BEVIRIMAT]: in data set [2], the CC50 is over 4.5 µM. The half-inhibitory concentration (IC50) in data set [3] amounted to 7.71 µM; in data set [5] it was 0.065 µM. In data set [8], the Activity came out at 98%. Also, the t1/2 in data set [9] worked out at 0.9 h.

In the case of `C=C(C)[C@@H]1CC[C@]2(C(=O)N3CCN(C(=O)/C=C/c4ccc(OC)c(OC)c4)CC3)CC[C@]3(C)[C@H](CC[C@@H]4[C@@]5(C)CC[C@H](O)C(C)(C)[C@@H]5CC[C@]43C)[C@@H]12`, the IC50 in data set [5] is over 1 µM.

Molecule `C=C(C)[C@@H]1CC[C@]2(C(=O)N3CCN(C(=O)/C=C/c4ccc(OCOC)c(OCOC)c4)CC3)CC[C@]3(C)[C@H](CC[C@@H]4[C@@]5(C)CC[C@H](O)C(C)(C)[C@@H]5CC[C@]43C)[C@@H]12` returned an IC50 in [5] of over 1 µM.

As for `C=C(C)[C@@H]1CC[C@]2(C(=O)N3CCN(CCCCC(=O)N4CCN(C(=O)/C=C/c5ccc6c(c5)OCO6)CC4)CC3)CC[C@]3(C)[C@H](CC[C@@H]4[C@@]5(C)CC[C@H](O)C(C)(C)[C@@H]5CC[C@]43C)[C@@H]12`, the IC50 in [5] was over 1 µM.

As to `C=C(C)[C@@H]1CC[C@]2(C(=O)N3CCN(C(=O)/C=C/c4ccc5c(c4)OCO5)CC3)CC[C@]3(C)[C@H](CC[C@@H]4[C@@]5(C)CC[C@H](OC(=O)CC(C)(C)C(=O)O)C(C)(C)[C@@H]5CC[C@]43C)[C@@H]12`, the half-life in data set [10] is 56.3 to 69.5 h. Besides, the CC50 in data set [2] is over 4.5 µM. Further, the “Ratio IC50” value is 3 in data set [11], 51 in [6] and 7.89 - 7.9 in data set [4]. In addition, the half-maximal inhibitory concentration (IC50) amounted to 0.15 µM in data set [3] and 0.019 µM in data set [5]. In addition, the Activity in data set [8] turned out to be 99%. In addition, the t1/2 in data set [9] turned out to be 2.13 h.

`C=C(C)[C@@H]1CC[C@]2(C(=O)N3CCN(CCCCC(=O)N4CCN(C(=O)/C=C/c5ccc6c(c5)OCO6)CC4)CC3)CC[C@]3(C)[C@H](CC[C@@H]4[C@@]5(C)CC[C@H](OC(=O)CC(C)(C)C(=O)O)C(C)(C)[C@@H]5CC[C@]43C)[C@@H]12`: in data set [2], the CC50 is over 4.5 µM. Besides, the IC50 was 5.53 µM in data set [3] and 0.012 µM in [5]. Besides, the “Ratio IC50” value is 1.39 - 51.4 in data set [6] and 460.83 in [4].

Turning to `O=C(/C=C/c1ccc2c(c1)OCO2)N1CCNCC1`, the CC50 in data set [2] was over 90 µM. The same molecule came in with an IC50 in data set [5] of over 90 µM.

`O=C(/C=C/c1ccc(O)c2c1[C@H](C(=O)O)[C@@H](c1ccc(O)c(O)c1)O2)O[C@H](Cc1ccc(O)c(O)c1)C(=O)O` [LITHOSPERMIC ACID]: the IC50 in data set [12] was found to be 2 µM.

On to `O=C(O)/C=C/c1ccc2c(c1)OCO2`, for which the CC50 in data set [2] was over 90 µM. The IC50 in data set [5] is over 90 µM.

Consider `O=C(O)/C=C/c1ccc(O)c(O)c1` [CAFFEIC ACID], for which the “Ratio CC50/IC50” value in data set [13] is given as under 5. In data set [5], this molecule came in with a concentration for half-maximal inhibition (IC50) of over 1 µM.
